Measured values reported in ChEMBL document CHEMBL1128299, “Electrophilic N-benzylnaltrindoles as delta opioid receptor-selective antagonists” (J Med Chem, 1995).

How the values were obtained:
[1] = molecular target: Delta-type opioid receptor (Mus musculus) (UniProt P32300); assay: Antagonistic activity against opioid delta receptor in mouse vas deferens after 30 min. IC50 ratio determined without washing (prewash).; assay type: functional
Method in brief: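 Electrically stimulated mouse vas deferens with DADLE as the delta agonist. Antagonist at 100 nM was incubated for 30 min. Agonist IC50 was measured directly without washing. Result is the IC50 ratio versus control agonist IC50.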

[2] = molecular target: Delta-type opioid receptor (Homo sapiens) (UniProt P41143); assay: Selectivity ratio as ratio of ED50 value against delta-2 receptor to that delta-1 receptor after hours of administration,; assay type: functional, organism-based
Delta-type opioid receptor (Homo sapiens), sequence (P41143 whole entry): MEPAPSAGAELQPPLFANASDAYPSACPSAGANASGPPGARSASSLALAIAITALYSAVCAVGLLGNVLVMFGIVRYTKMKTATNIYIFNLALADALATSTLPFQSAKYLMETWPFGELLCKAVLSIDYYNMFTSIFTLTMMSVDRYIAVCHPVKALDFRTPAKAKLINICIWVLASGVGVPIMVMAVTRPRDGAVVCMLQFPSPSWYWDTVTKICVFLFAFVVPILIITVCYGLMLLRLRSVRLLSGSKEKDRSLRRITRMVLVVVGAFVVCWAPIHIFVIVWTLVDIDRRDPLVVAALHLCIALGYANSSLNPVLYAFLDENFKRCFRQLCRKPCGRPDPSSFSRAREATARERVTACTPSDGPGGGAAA
Method in brief: (§1)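 Mice were pretreated icv with antagonist at 5 nmol. Antinociception from icv DPDPE (delta1) or DSLET (delta2) was measured 1.5 or 24 h later. ED50 ratio is pretreated ED50 over control ED50. Selectivity is the DSLET ED50 ratio divided by the DPDPE ED50 ratio.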

Mus musculus [3] = assay: Tested in vivo for antagonistic activity against antinociceptive effect of icv-administered DPDPE in mice at 1.5 hr; assay type: functional; method in brief: as §1
[4] = molecular target: Mu-type opioid receptor (Cavia porcellus) (UniProt P97266); assay: Antagonistic activity against Opioid receptor mu 1 in guinea pig ileum assay; assay type: functional, tissue-based
Mu-type opioid receptor (Cavia porcellus), sequence (P97266 whole entry): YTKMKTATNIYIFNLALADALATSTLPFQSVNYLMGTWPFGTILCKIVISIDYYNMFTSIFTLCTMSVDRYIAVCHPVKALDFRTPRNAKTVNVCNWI
Method in brief: (§2)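 Electrically stimulated guinea pig ileum. Antagonist present at 100 nM during a 30 min incubation. Agonists were morphine (mu) and ethylketazocine (kappa). Antagonism was expressed as IC50 ratio: agonist IC50 with antagonist divided by control IC50.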

[5] = molecular target: Delta-type opioid receptor (Homo sapiens) (UniProt P41143); assay: Selectivity ratio as ratio of ED50 value against delta-2 receptor to that delta-1 receptor after 1.5 administration.; assay type: functional, organism-based; method in brief: as §1
Mus musculus [6] = assay: Tested in vivo for antagonistic activity against antinociceptive effect of icv-administered DSLET in mice at 24 hr; assay type: functional; method in brief: as §1
[7] = molecular target: Kappa-type opioid receptor (Cavia porcellus) (UniProt P41144); assay: Antagonistic activity against Opioid receptor kappa 1 in guinea pig ileum assay; assay type: functional, tissue-based; method in brief: as §2
Kappa-type opioid receptor (Cavia porcellus), sequence (P41144 whole entry): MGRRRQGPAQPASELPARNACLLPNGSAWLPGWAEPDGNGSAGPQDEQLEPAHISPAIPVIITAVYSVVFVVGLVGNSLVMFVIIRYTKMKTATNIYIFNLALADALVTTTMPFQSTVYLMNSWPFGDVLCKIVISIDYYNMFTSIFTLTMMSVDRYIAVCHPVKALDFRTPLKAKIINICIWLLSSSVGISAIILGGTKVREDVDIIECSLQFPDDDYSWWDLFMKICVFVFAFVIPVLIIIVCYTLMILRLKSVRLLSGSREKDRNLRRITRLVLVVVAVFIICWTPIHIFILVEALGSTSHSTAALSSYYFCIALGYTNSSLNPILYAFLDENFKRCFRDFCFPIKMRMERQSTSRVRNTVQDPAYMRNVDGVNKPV

Mus musculus [8] = assay: Tested in vivo for antagonistic activity against antinociceptive effect of icv-administered DPDPE in mice at 24 hr; assay type: functional; method in brief: as §1
Mus musculus [9] = assay: Tested in vivo for antagonistic activity against antinociceptive effect of icv-administered DSLET in mice at 1.5 hr; assay type: functional; method in brief: as §1
[10] = molecular target: T1, Opioid receptors; delta & kappa (Homo sapiens) (UniProt P41145+P41143); assay: Selectivity ratio as the ratio of IC50 ratio of delta receptor to that of kappa receptor.; assay type: functional
T1 sequence (P41143 whole entry, looked up): as the sequence (P41143 whole entry) above
T1 sequence (P41145 whole entry, looked up): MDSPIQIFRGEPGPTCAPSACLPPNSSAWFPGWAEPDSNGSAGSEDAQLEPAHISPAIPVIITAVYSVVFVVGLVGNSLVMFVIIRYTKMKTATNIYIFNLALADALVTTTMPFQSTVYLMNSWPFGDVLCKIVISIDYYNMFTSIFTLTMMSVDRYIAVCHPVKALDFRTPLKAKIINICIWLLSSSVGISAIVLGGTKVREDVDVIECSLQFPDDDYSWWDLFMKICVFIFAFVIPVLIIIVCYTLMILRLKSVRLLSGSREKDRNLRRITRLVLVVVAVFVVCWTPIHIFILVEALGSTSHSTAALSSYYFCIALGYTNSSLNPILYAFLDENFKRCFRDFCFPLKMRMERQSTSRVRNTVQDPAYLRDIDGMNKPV
Method in brief: (§3)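 Each selectivity value is the delta IC50 ratio from mouse vas deferens (DADLE, 100 nM antagonist, 30 min) divided by the kappa (ethylketazocine) or mu (morphine) IC50 ratio from guinea pig ileum. A value of 1 was used wherever an IC50 ratio was below 1.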

[11] = molecular target: T2, Opioid receptors; mu & delta (Homo sapiens) (UniProt P41143+P35372); assay: Selectivity ratio as the ratio of IC50 ratio of delta receptor to that of mu receptor.; assay type: functional; method in brief: as §3
T2 sequence (P35372 whole entry, looked up): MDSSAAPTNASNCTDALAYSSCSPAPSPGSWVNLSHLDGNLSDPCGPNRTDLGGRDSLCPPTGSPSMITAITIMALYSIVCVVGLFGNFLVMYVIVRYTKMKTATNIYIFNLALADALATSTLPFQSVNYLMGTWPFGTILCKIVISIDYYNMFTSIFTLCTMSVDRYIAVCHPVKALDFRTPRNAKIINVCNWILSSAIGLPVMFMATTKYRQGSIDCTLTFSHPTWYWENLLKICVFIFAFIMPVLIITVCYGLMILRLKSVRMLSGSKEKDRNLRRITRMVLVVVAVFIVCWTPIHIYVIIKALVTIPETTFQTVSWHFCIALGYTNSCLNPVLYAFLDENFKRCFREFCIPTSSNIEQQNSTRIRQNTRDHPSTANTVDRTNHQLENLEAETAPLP
T2 sequence (P41143 whole entry, looked up): as the sequence (P41143 whole entry) above

[12] = molecular target: Delta-type opioid receptor (Mus musculus) (UniProt P32300); assay: Antagonistic activity against opioid delta receptor in mouse vas deferens after 30 min incubation. Preparation was washed (5x) with buffer after incubation with antagonist.; assay type: functional, tissue-based
Method in brief: (§4)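 Electrically stimulated mouse vas deferens with DADLE as the delta agonist. Antagonist at 100 nM was incubated for the stated time (10, 30 or 60 min). The preparation was then washed 5 times with buffer before agonist IC50 was measured. Result is the IC50 ratio, agonist IC50 with antagonist over control IC50.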

[13] = molecular target: T1, Opioid receptors; delta & kappa (Homo sapiens); assay: Selectivity ratio as ratio of Ki value towards kappa receptor to that of delta-1 receptor.; assay type: protein assay
[14] = molecular target: T2, Opioid receptors; mu & delta (Homo sapiens); assay: Selectivity ratio as ratio of Ki value towards mu receptor to that of delta-1 receptor.; assay type: protein assay
[15] = molecular target: Kappa-type opioid receptor (Cavia porcellus, UniProt P41144); assay: Tested for binding affinity against Opioid receptor kappa 1 using [3H]U-69593 as a radioligand in the guinea pig brain membranes.; assay type: cell membranes
Kappa-type opioid receptor, sequence (P41144 whole entry): as the sequence (P41144 whole entry) above
Method in brief: (§5)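 Radioligand competition in guinea pig brain membranes. Kappa sites were labelled with [3H]U69593 and mu sites with [3H]DAMGO. Delta1 sites used [3H]DPDPE and delta2 sites used [3H]DSLET, both in the presence of 100 nM unlabelled DAMGO. Results are reported as Ki.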

[16] = molecular target: Delta-type opioid receptor (Mus musculus) (UniProt P32300); assay: Antagonistic activity against opioid delta receptor in mouse vas deferens after 10 minutes. Preparation was washed (5x) with buffer after incubation with antagonist.; assay type: functional, tissue-based; method in brief: as §4
Mu-type opioid receptor = Mu-type opioid receptor (Cavia porcellus, UniProt P97266); assay: Tested for binding affinity against mu opioid receptor using [3H]DAMGO as a radioligand in the guinea pig brain membranes.; assay type: cell membranes; method in brief: as §5
Mu-type opioid receptor, sequence (P97266 whole entry): as the sequence (P97266 whole entry) above

[17] = molecular target: Delta-type opioid receptor (Mus musculus) (UniProt P32300); assay: Tested […] for antagonistic activity against opioid delta receptor in mice at incubation time of 60 minutes. Preparation was washed (5x) with buffer after incubation with antagonist.; assay type: functional

Delta-type opioid receptor (Mus musculus), sequence (P32300 whole entry): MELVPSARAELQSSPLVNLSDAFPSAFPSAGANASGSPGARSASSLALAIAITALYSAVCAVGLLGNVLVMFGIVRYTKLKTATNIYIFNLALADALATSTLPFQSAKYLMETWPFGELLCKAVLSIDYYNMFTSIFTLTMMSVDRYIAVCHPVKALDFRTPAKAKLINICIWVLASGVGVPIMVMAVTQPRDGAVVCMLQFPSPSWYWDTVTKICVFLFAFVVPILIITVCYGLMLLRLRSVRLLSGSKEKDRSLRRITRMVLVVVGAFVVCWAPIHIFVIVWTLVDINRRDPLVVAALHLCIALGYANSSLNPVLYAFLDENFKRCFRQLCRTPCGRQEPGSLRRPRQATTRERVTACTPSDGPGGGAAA

Oc1ccc2c3c1O[C@H]1c4c(c5ccccc5n4Cc4ccccc4)C[C@@]4(O)C(C2)N(CC2CC2)CCC314 (some centres not stated) was tested, and the IC50 ratio [1] was 208, the Selectivity [2] was 7.4 and the ED50 ratio (Mus musculus [3]) was 1. The IC50 ratio [4] was 1.6, the Selectivity [5] was 3.2 and the ED50 ratio (Mus musculus [6]) was 11.1. The IC50 ratio [7] was 0.4, the ED50 ratio (Mus musculus [8]) was 1.5 and the ED50 ratio (Mus musculus [9]) was 3.2. The Selectivity [10] was 208 and the Selectivity [11] was 131.

Work on CC(=O)Nc1ccccc1Cn1c2c(c3ccccc31)C[C@@]1(O)C3Cc4ccc(O)c5c4C1(CCN3CC1CC1)[C@H]2O5 (some centres not stated) yielded an IC50 ratio [1] of 54, an IC50 ratio [4] of 1.9 and an IC50 ratio [12] of 10. It also gave an IC50 ratio [7] of 1.3, a Selectivity [10] of 42 and a Selectivity [11] of 29.

Compound O=C(CBr)Nc1cccc(Cn2c3c(c4ccccc42)C[C@@]2(O)C4Cc5ccc(O)c6c5C2(CCN4CC2CC2)[C@H]3O6)c1 (some centres not stated) has a Selectivity [13] of 463, an IC50 ratio [1] of 511 and a Selectivity [14] of 805. The Selectivity [2] was 2.5, the ED50 ratio (Mus musculus [3]) was 1 and the IC50 ratio [4] was 3.8. It also gave a Ki [15] of 8.8 nM, a Selectivity [5] of 2.4 and an IC50 ratio [12] of 51. The ED50 ratio (Mus musculus [6]) was 6.9, the IC50 ratio [7] was 0.9 and the ED50 ratio (Mus musculus [8]) was 2.8. The ED50 ratio (Mus musculus [9]) was 2.4, the Selectivity [10] was 511 and the IC50 ratio [16] was 44. It also gave a Selectivity [11] of 135 and a Ki (Mu-type opioid receptor) of 15.3 nM.

For O=C(CBr)Nc1ccc(Cn2c3c(c4ccccc42)C[C@@]2(O)C4Cc5ccc(O)c6c5C2(CCN4CC2CC2)[C@H]3O6)cc1 (some centres not stated), the IC50 ratio [1] was 30, the IC50 ratio [17] was 1.4 and the IC50 ratio [4] was 0.7. The IC50 ratio [12] was 12, the IC50 ratio [7] was 0.9 and the Selectivity [10] was 30. The IC50 ratio [16] was 3.6 and the Selectivity [11] was 30.

Work on O=C(CBr)Nc1ccccc1Cn1c2c(c3ccccc31)C[C@@]1(O)C3Cc4ccc(O)c5c4C1(CCN3CC1CC1)[C@H]2O5 (some centres not stated) yielded an IC50 ratio [1] of 35, an IC50 ratio [4] of 1.7 and an IC50 ratio [12] of 13. It also gave an IC50 ratio [7] of 1.1, a Selectivity [10] of 33 and a Selectivity [11] of 21.

With Oc1ccc2c3c1O[C@H]1c4c(c5ccccc5n4Cc4ccc(N=C=S)cc4)C[C@@]4(O)C(C2)N(CC2CC2)CCC314 (some centres not stated) the Selectivity [13] was 46, the IC50 ratio [1] was 18 and the Selectivity [14] was 55. It also gave a Selectivity [2] of 1.7, an ED50 ratio (Mus musculus [3]) of 1.1 and an IC50 ratio [4] of 1.3. The Ki [15] was 245 nM, the Selectivity [5] was 3.5 and the IC50 ratio [12] was 20. For the same compound, the ED50 ratio (Mus musculus [6]) was 4.2, the IC50 ratio [7] was 0.6 and the ED50 ratio (Mus musculus [8]) was 2.5. The ED50 ratio (Mus musculus [9]) was 3.8, the Selectivity [10] was 18 and the IC50 ratio [16] was 6.7. It also gave a Selectivity [11] of 25 and a Ki (Mu-type opioid receptor) of 289 nM.

In the case of Oc1ccc2c3c1O[C@H]1c4c(c5ccccc5n4Cc4ccccc4N=C=S)C[C@@]4(O)C(C2)N(CC2CC2)CCC314 (some centres not stated), the Selectivity [13] is reported as 308, the IC50 ratio [1] is reported as 57 and the Selectivity [14] is reported as 76. The Selectivity [2] was 0.5, the IC50 ratio [17] was 216 and the ED50 ratio (Mus musculus [3]) was 1.1. The IC50 ratio [4] was 0.6, the Ki [15] was 615 nM and the Selectivity [5] was 1.3. It also gave an IC50 ratio [12] of 39, an ED50 ratio (Mus musculus [6]) of 8.8 and an IC50 ratio [7] of 1.3. The ED50 ratio (Mus musculus [8]) was 19.4, the ED50 ratio (Mus musculus [9]) was 1.4 and the Selectivity [10] was 45. It also gave an IC50 ratio [16] of 23, a Selectivity [11] of 57 and a Ki (Mu-type opioid receptor) of 151 nM.

Work on CC(=O)Nc1ccc(Cn2c3c(c4ccccc42)C[C@@]2(O)C4Cc5ccc(O)c6c5C2(CCN4CC2CC2)[C@H]3O6)cc1 (some centres not stated) yielded an IC50 ratio [1] of 31, an IC50 ratio [17] of 7.1 and an IC50 ratio [4] of 0.9. For the same compound, the IC50 ratio [12] was 3.1, the IC50 ratio [7] was 0.2 and the Selectivity [10] was 31. The IC50 ratio [16] was 1.6 and the Selectivity [11] was 31.

CC(=O)Nc1cccc(Cn2c3c(c4ccccc42)C[C@@]2(O)C4Cc5ccc(O)c6c5C2(CCN4CC2CC2)[C@H]3O6)c1 (some centres not stated) gave an IC50 ratio [1] of 33, an IC50 ratio [4] of 5.3 and an IC50 ratio [12] of 18. The IC50 ratio [7] was 0.9, the Selectivity [10] was 31 and the IC50 ratio [16] was 16. For the same compound, the Selectivity [11] was 31.

Compound O=C(CI)Nc1ccccc1Cn1c2c(c3ccccc31)C[C@@]1(O)C3Cc4ccc(O)c5c4C1(CCN3CC1CC1)[C@H]2O5 (some centres not stated) has an IC50 ratio [1] of 50.7, an IC50 ratio [4] of 0.7 and an IC50 ratio [12] of 25.5. For the same compound, the IC50 ratio [7] was 0.5, the Selectivity [10] was 51 and the IC50 ratio [16] was 51.2. It also gave a Selectivity [11] of 51.

Work on Oc1ccc2c3c1O[C@H]1c4c(c5ccccc5n4Cc4cccc(N=C=S)c4)C[C@@]4(O)C(C2)N(CC2CC2)CCC314 (some centres not stated) yielded a Selectivity [13] of 5, a Selectivity [14] of 16 and a Selectivity [2] of 1.2. For the same compound, the ED50 ratio (Mus musculus [3]) was 1.1, the IC50 ratio [4] was 0.8 and the Ki [15] was 104 nM. The Selectivity [5] was 1.7, the ED50 ratio (Mus musculus [6]) was 4.1 and the IC50 ratio [7] was 1.2. It also gave an ED50 ratio (Mus musculus [8]) of 3.5, an ED50 ratio (Mus musculus [9]) of 1.9 and a Ki (Mu-type opioid receptor) of 66.2 nM.
